Data as given in ChEMBL document CHEMBL4138044, “Withaferin A induces cell death and differentiation in multiple myeloma cancer stem cells” (Medchemcomm, 2017).
The source made the active and inactive calls. The calls are words filed in the database; no cut-off is given here.

What was measured:
[1] = Cell cycle arrest in human […] cells assessed as accumulation at sub-G1 phase at 1.25 uM […] by FxCycle violet staining-based flow cytometric method (reference value: 10.8%); format: functional
Method in brief: (§1)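 Cells treated 24 h with vehicle or WFA; MM-CSCs were seeded at 100 000 per well and left to adhere 24 h first, RPMIs seeded at 300 000 per well and treated at once. Floating and adherent cells fixed and permeabilized, adjusted to 10^6 cells/mL in PBS, then stained with FxCycle DNA dye for 30 min at room temperature. Flow cytometry; ≥3 independent experiments, mean ± SEM.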

[2] = system: Multiple myeloma cancer stem cell; assay: Cell cycle arrest in human multiple myeloma cancer stem cells assessed as accumulation at G1 phase at 1.25 uM […] by FxCycle violet staining-based flow cytometric method (reference value: 45.1%); format: functional; method in brief: as §1
[3] = system: Multiple myeloma cancer stem cell; assay: Induction of differentiation of human multiple myeloma cancer stem cells assessed as downregulation of MSI2 mRNA expression at 0.31 to 5 uM after 24 hrs by qPCR method; format: functional, cell-based
Method in brief: (§2)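 MM-CSCs treated with vehicle or increasing WFA concentrations for 24 h. Relative mRNA levels of the stemness markers then measured; mean ± SEM of 3 independent experiments, one-way ANOVA with Bonferroni test.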

[4] = system: Multiple myeloma cancer stem cell; assay: Antimigratory activity in human multiple myeloma cancer stem cells at 0.62 to 1.25 uM after 24 hrs by scratch assay; format: functional, cell-based
Method in brief: (§3)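 MM-CSCs seeded at 100 000 cells per well, grown 24 h to a confluent monolayer, scratched with a pipette tip and imaged at 0 h. Cells then treated with increasing WFA concentrations for 24 h and the same spot re-imaged. Percent unfilled space = scratch width at 24 h / width at 0 h × 100; recovery = 100 − unfilled. 3 independent experiments.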

[5] = system: Multiple myeloma cancer stem cell; assay: Induction of morphological changes in human multiple myeloma cancer stem cells assessed as appearance of larger cytoplasmic area at 1.25 uM after 24 hrs by phalloidin/DAPI staining-based assay; format: functional
Method in brief: (§4)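 MM-CSCs seeded at 5000 cells/well and allowed to adhere 24 h, then treated with increasing WFA for 24 h. Fixed in 4% paraformaldehyde for 10 min, permeabilized with 0.1% Triton X-100 for 5 min, stained with 5 U/mL phalloidin for 20 min and 1 μg/mL DAPI for 5 min at room temperature. Imaged; cell area and circularity quantified; 3 experiments.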

[6] = system: Multiple myeloma cancer stem cell; assay: Cell cycle arrest in human multiple myeloma cancer stem cells assessed as accumulation at G1 phase at 2.5 uM […] by FxCycle violet staining-based flow cytometric method (reference value: 45.1%); format: functional; method in brief: as §1
[7] = system: Multiple myeloma cancer stem cell; assay: Cytotoxicity against human multiple myeloma cancer stem cells assessed as dying cells at 10 uM after 24 hrs by calcein AM/ethidium homodimer staining-based flow cytometric method (reference value: 3.6%); format: functional
[8] = Cell cycle arrest in human […] cells assessed as accumulation at G2/M phase at 1.25 uM […] by FxCycle violet staining-based flow cytometric method (reference value: 20.2%); format: functional; method in brief: as §1
[9] = system: Multiple myeloma cancer stem cell; assay: Cytotoxicity against human multiple myeloma cancer stem cells assessed as dead cells at 10 uM after 24 hrs by calcein AM/ethidium homodimer staining-based flow cytometric method (reference value: 0.7%); format: functional
[10] = system: Multiple myeloma cancer stem cell; assay: Induction of morphological changes in human multiple myeloma cancer stem cells assessed as appearance in circular shape at 0.62 uM after 24 hrs by phalloidin/DAPI staining-based assay; format: functional; method in brief: as §4
[11] = system: Multiple myeloma cancer stem cell; assay: Cytotoxicity against human multiple myeloma cancer stem cells assessed as cell viability at 2.5 uM after 24 hrs by calcein AM/ethidium homodimer staining-based flow cytometric method (reference value: 95.7%); format: functional; settings: read-out: Activity
[12] = Antiproliferative activity against human […] cells after 72 hrs by XTT assay; format: functional, cell-based
Method in brief: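 RPMI 8226 cells in RPMI 1640 with 10% FBS, plated at 15 000 cells/well and treated immediately with 0–10 μM WFA for 72 h. XTT added for 4 h. Growth as absorbance relative to vehicle control ×100. IC50 fitted from at least five concentrations; mean of three independent experiments ± SEM.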

[13] = system: Multiple myeloma cancer stem cell; assay: Induction of morphological changes in human multiple myeloma cancer stem cells assessed as appearance in spherical shape at 1.25 uM after 24 hrs by phalloidin/DAPI staining-based assay; format: functional; method in brief: as §4
[14] = system: Multiple myeloma cancer stem cell; assay: Induction of morphological changes in human multiple myeloma cancer stem cells assessed as appearance of epithelial/lymphoblastic-like morphology at 0.62 uM after 24 hrs by phalloidin/DAPI staining-based assay; format: functional; method in brief: as §4
[15] = species on record: Homo sapiens; assay: Cell cycle arrest in human […] cells assessed as accumulation at sub-G1 phase […] by FxCycle violet staining-based flow cytometric method; format: functional; method in brief: as §1
[16] = system: Multiple myeloma cancer stem cell; assay: Induction of differentiation of human multiple myeloma cancer stem cells assessed as downregulation of CD166 mRNA expression at 0.31 to 5 uM after 24 hrs by qPCR method; format: functional, cell-based; method in brief: as §2
[17] = system: Multiple myeloma cancer stem cell; assay: Cytotoxicity against human multiple myeloma cancer stem cells assessed as cell viability at 10 uM after 24 hrs by calcein AM/ethidium homodimer staining-based flow cytometric method (reference value: 95.7%); format: functional; settings: read-out: Activity
[18] = species on record: Homo sapiens; assay: Cytotoxicity against human RPMI18226 cells assessed as decrease in cell viability after 24 hrs by calcein AM/ethidium homodimer staining-based flow cytometric method; format: functional
[19] = system: Multiple myeloma cancer stem cell; assay: Cell cycle arrest in human multiple myeloma cancer stem cells assessed as accumulation at G2/M phase at 2.5 uM […] by FxCycle violet staining-based flow cytometric method (reference value: 22.9%); format: functional; method in brief: as §1
[20] = system: Multiple myeloma cancer stem cell; assay: Induction of differentiation of human multiple myeloma cancer stem cells assessed as upregulation of CD44 mRNA expression at 0.31 to 5 uM after 24 hrs by qPCR method; format: functional, cell-based; method in brief: as §2
[21] = species on record: Homo sapiens; assay: Induction of apoptosis in human […] cells assessed as decrease in viable cells at 1.25 uM after 24 hrs by annexin V/propidium iodide staining-based flow cytometric method; format: functional, cell-based
Method in brief: (§5)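 Annexin V/propidium iodide apoptosis staining after 24 h WFA. MM-CSCs adhered 24 h before treatment; RPMIs treated immediately after seeding at 300 000 per well. Floating and adherent cells washed, adjusted to 10^6 cells/mL, stained 15 min at room temperature, flow cytometry separating viable, early and late apoptotic cells; ≥3 independent experiments, mean ± SEM.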

[22] = species on record: Homo sapiens; assay: Induction of apoptosis in human […] cells assessed as increase in late apoptotic cells at 1.25 uM after 24 hrs by annexin V/propidium iodide staining-based flow cytometric method; format: functional, cell-based; method in brief: as §5
[23] = Cytotoxicity against human CD34-positive hematopoietic stem cells assessed as decrease in cell viability at 10 uM after 24 hrs by calcein AM/ethidium homodimer staining-based flow cytometric method
[24] = system: Multiple myeloma cancer stem cell; assay: Induction of morphological changes in human multiple myeloma cancer stem cells assessed as cell enlargement at 0.62 uM after 24 hrs by phalloidin/DAPI staining-based assay; format: functional; method in brief: as §4
[25] = system: RPMI-8226 (Homo sapiens); assay: Cell cycle arrest in human RPMI-8226 cells assessed as accumulation at S phase at 0.62 uM […] by FxCycle violet staining-based flow cytometric method (reference value: 40.9%)
[26] = system: RPMI-8226 (Homo sapiens); assay: Cell cycle arrest in human RPMI-8226 cells assessed as accumulation at S phase at 1.25 uM […] by FxCycle violet staining-based flow cytometric method (reference value: 40.9%)
[27] = system: Multiple myeloma cancer stem cell; assay: Induction of apoptosis in human multiple myeloma cancer stem cells assessed as increase in late apoptotic cells at 5 uM after 24 hrs by annexin V/propidium iodide staining-based flow cytometric method; format: functional; method in brief: as §5
[28] = Cytotoxicity against human RPMI18226 cells assessed as dead cells at 10 uM after 24 hrs by calcein AM/ethidium homodimer staining-based flow cytometric method (reference value: 21.4%); format: functional
[29] = system: Multiple myeloma cancer stem cell; assay: Induction of differentiation of human multiple myeloma cancer stem cells assessed as upregulation of Kit mRNA expression at 0.31 to 5 uM after 24 hrs by qPCR method; format: functional, cell-based; method in brief: as §2
[30] = system: Multiple myeloma cancer stem cell; assay: Antiproliferative activity against human multiple myeloma cancer stem cells after 72 hrs by MTT assay; format: functional, cell-based
Method in brief: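 MM-CSCs plated at 5000 cells/well and allowed to adhere 24 h, then exposed to 0–10 μM WFA for 72 h. MTT added for 2 h. Growth taken as absorbance relative to vehicle-control wells ×100. IC50 fitted from at least five concentrations; mean of three independent experiments ± SEM.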

[31] = system: Multiple myeloma cancer stem cell; assay: Cytotoxicity against human multiple myeloma cancer stem cells assessed as decrease in cell viability after 24 hrs by calcein AM/ethidium homodimer staining-based flow cytometric method; format: functional
[32] = Cell cycle arrest in human […] cells assessed as accumulation at G1 phase at 1.25 uM […] by FxCycle violet staining-based flow cytometric method (reference value: 28.2%); format: functional; method in brief: as §1
[33] = system: RPMI-8226 (Homo sapiens); assay: Cell cycle arrest in human RPMI-8226 cells assessed as accumulation at S phase at 2.5 uM […] by FxCycle violet staining-based flow cytometric method (reference value: 40.9%)
[34] = Cytotoxicity against human RPMI18226 cells assessed as cell viability at 10 uM after 24 hrs by calcein AM/ethidium homodimer staining-based flow cytometric method (reference value: 67.7%); format: functional; settings: RPMI18226, 24 h, read-out: Activity
[35] = system: Multiple myeloma cancer stem cell; assay: Induction of differentiation of human multiple myeloma cancer stem cells assessed as downregulation of SOX2 mRNA expression at 0.31 to 5 uM after 24 hrs by qPCR method; format: functional, cell-based; method in brief: as §2
[36] = system: Multiple myeloma cancer stem cell; assay: Cell cycle arrest in human multiple myeloma cancer stem cells assessed as accumulation at G1 phase at 0.62 uM […] by FxCycle violet staining-based flow cytometric method (reference value: 45.1%); format: functional; method in brief: as §1
[37] = species on record: Homo sapiens; assay: Cytotoxicity against human RPMI18226 cells assessed as increase in dead cells at 1.25 uM after 24 hrs by calcein AM/ethidium homodimer staining-based flow cytometric method (reference value: 21.4%); format: functional, cell-based
[38] = Cytotoxicity against human CD34-positive hematopoietic stem cells assessed as decrease in cell viability at <5 uM after 24 hrs by calcein AM/ethidium homodimer staining-based flow cytometric method
[39] = system: Multiple myeloma cancer stem cell; assay: Induction of differentiation of human multiple myeloma cancer stem cells assessed as downregulation of CD151 mRNA expression at 0.31 to 5 uM after 24 hrs by qPCR method; format: functional, cell-based; method in brief: as §2
[40] = system: Multiple myeloma cancer stem cell; assay: Antimigratory activity in human multiple myeloma cancer stem cells at 2.5 uM after 24 hrs by scratch assay; format: functional, cell-based; method in brief: as §3
[41] = Cell cycle arrest in human […] cells assessed as accumulation at sub-G1 phase at 0.62 uM […] by FxCycle violet staining-based flow cytometric method (reference value: 10.8%); format: functional; method in brief: as §1
[42] = system: Multiple myeloma cancer stem cell; assay: Induction of apoptosis in human multiple myeloma cancer stem cells assessed as decrease in viable cells at 5 uM after 24 hrs by annexin V/propidium iodide staining-based flow cytometric method; format: functional; method in brief: as §5
[43] = Cell cycle arrest in human […] cells assessed as accumulation at sub-G1 phase at 2.5 uM […] by FxCycle violet staining-based flow cytometric method (reference value: 10.8%); format: functional; method in brief: as §1
[44] = system: Multiple myeloma cancer stem cell; assay: Cell cycle arrest in human multiple myeloma cancer stem cells assessed as accumulation at G2/M phase at 1.25 uM […] by FxCycle violet staining-based flow cytometric method (reference value: 22.9%); format: functional; method in brief: as §1
[45] = Cytotoxicity against human RPMI18226 cells assessed as cell viability at 1.25 uM after 24 hrs by calcein AM/ethidium homodimer staining-based flow cytometric method (reference value: 67.7%); format: functional; settings: RPMI18226, 24 h, read-out: Activity

## CC1=C(CO)C(=O)O[C@@H]([C@@H](C)[C@H]2CC[C@H]3[C@@H]4C[C@H]5O[C@]56[C@@H](O)C=CC(=O)[C@]6(C)[C@H]4CC[C@]23C)C1 [WITHAFERIN A]
[1]
  Activity: 23.1%
[2]
  Activity: 15.5%
[3]
  Activity: Active
[4]
  Activity: inactive
[5]
  Activity: Active
[6]
  Activity: 19.5%
[7]
  Activity: 31.5%
[8]
  Activity: 28.4%
[9]
  Activity: 56.4%
[10]
  Activity: Active
[11]
  viability at 2.5 µM: 64.6%
[12]
  IC50: 0.224 µM
[13]
  Activity: Active
[14]
  Activity: Active
[15]
  Activity: Dose-dependent effect
[16]
  Activity: Active
[17]
  viability at 10 µM: 12.1%
[18]
  Activity: Dose-dependent effect
[19]
  Activity: 61.4%
[20]
  Activity: Active
[21]
  Activity: Active
[22]
  Activity: Active
[23]
  Activity: Toxic
[24]
  Activity: Active
[25]
  Activity: 31.7%
[26]
  Activity: 29.4%
[27]
  Activity: Active
[28]
  Activity: 87%
[29]
  Activity: Active
[30]
  IC50: 0.65 µM
[31]
  Activity: Dose-dependent effect
[32]
  Activity: 19.1%
[33]
  Activity: 34%
[34]
  viability at 10 µM: 8.2%
[35]
  Activity: Active
[36]
  Activity: 21.5%
[37]
  Activity: Active
[38]
  Activity: Non-Toxic
[39]
  Activity: Active
[40]
  Activity: Active
[41]
  Activity: 15.6%
[42]
  Activity: Active
[43]
  Activity: 21.5%
[44]
  Activity: 59.6%
[45]
  viability at 1.25 µM: 32.1%

## CC(C)C[C@H](NC(=O)[C@H](Cc1ccccc1)NC(=O)c1cnccn1)B(O)O [BORTEZOMIB]
[12]
  IC50: 0.0036 µM
[30]
  IC50: 0.0084 µM
